# A selection: hits, their analogues and other compounds. The true share with any hit is near 2.9%.
# HSP90 inh – HSP90 refolding inhibition in rabbit reticulocyte lysate. luciferase refolding luminescence, 3 h. inhibition, % at 5.6 µM. 290,000 compounds, 0.91% hits. AID 1789;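 active means inhibition above the screen-wide mean plus 3 SD, computed separately per campaign, cut at about 16% in these data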;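 further: 0% = DMSO wells and 100% = 60 µM geldanamycin wells; inhibitors lower the luminescence because luciferase stays unfolded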
# SENP8 block-1 – inhibitors of human SENP8 protease. 360,000 compounds, 0.64% hits. inhibition, % at 20 µM. recombinant SENP8, Nedd8 substrate fluorescence. Q96LD8; in the data active means inhibition mostly above about 40%, no sharp cut-off; inactive means mostly below about 27%
# SENP6 block – blocks the human protease SENP6; 330,000 compounds, 1.8% hits; Recombinant SENP6 catalytic domain, aminoluciferin luminescence; inhibition, % at 10 µM; Q9GZR1;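 active means inhibition above about 50% at the single tested dose, limit read from the data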;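 further: plate controls were DMSO wells with enzyme for no effect and DMSO wells lacking enzyme for full effect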
# SENP8 block-2 – SENP8 protease inhibition | Q96LD8 | 330,000 compounds, 1.2% hits | inhibition, % at 10 µM | purified SENP8, Z-RLRGG-aminoluciferin cleavage, luminescence | AID 2540; in the data active means inhibition above about 50%
# SENP7 block – inhibitors of human SENP7 protease; 330,000 compounds, 1.5% hits; AID 434973; inhibition, % at 5 µM; recombinant SENP7, Z-RLRGG-aminoluciferin luminescence, 40 min; Q9BQF6;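 active means inhibition above about 50% at the single test dose, limit read from the data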;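 further: plate controls were DMSO with enzyme for no effect and no enzyme buffer wells for full effect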
# SENP1 inh – SENP1 (human) catalytic domain inhibition. Q9P0U3. recombinant SENP1 catalytic domain, CyPet-SUMO1-YPet FRET cleavage. inhibition, % at 10 µM. 360,000 compounds, 0.21% hits. AID 624204;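 active means inhibition at least 30% at 10 µM, raw YFP signal under a set limit, fluorescence ratio 0.5 to 1.5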;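 further: 0% = enzyme with DMSO and 100% = no enzyme wells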
#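 material = recombinant human SENP1 catalytic domain, His6-tagged | quantity = 20 pM enzyme | reagent = 25 nM SUMO1 FRET substrate | compound dosing = 10 µM single point, 0.5% DMSO | timing = 50 min enzyme reaction, room temperature, light-protected | detection = FRET, CFP and YFP emission | control set = no-enzyme low, enzyme-DMSO high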
# HSP90 confirm – confirmation of HSP90 inhibitors | shares compounds with HSP90 inh | rabbit reticulocyte lysate, luciferase refolding luminescence, 3 h | inhibition, % at 5.9 µM | 2,300 compounds, 64% hits; in the data active means inhibition above about 18%;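 further: 0% = vehicle wells and 100% = reference inhibitor wells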
# luciferase ctr – firefly luciferase inhibition, HSP90 counter-screen. purified native firefly luciferase, luminescence. shares compounds with HSP90 inh. inhibition, % at 5.9 µM. 2,300 compounds, 48% hits;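 active means inhibition above the mean inhibition of all tested sample wells plus 3 SD, cut at about 10% in these data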;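 further: 0% = DMSO with luciferase and 100% = wells lacking luciferase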
# Target sequence (P08659 whole entry, looked up): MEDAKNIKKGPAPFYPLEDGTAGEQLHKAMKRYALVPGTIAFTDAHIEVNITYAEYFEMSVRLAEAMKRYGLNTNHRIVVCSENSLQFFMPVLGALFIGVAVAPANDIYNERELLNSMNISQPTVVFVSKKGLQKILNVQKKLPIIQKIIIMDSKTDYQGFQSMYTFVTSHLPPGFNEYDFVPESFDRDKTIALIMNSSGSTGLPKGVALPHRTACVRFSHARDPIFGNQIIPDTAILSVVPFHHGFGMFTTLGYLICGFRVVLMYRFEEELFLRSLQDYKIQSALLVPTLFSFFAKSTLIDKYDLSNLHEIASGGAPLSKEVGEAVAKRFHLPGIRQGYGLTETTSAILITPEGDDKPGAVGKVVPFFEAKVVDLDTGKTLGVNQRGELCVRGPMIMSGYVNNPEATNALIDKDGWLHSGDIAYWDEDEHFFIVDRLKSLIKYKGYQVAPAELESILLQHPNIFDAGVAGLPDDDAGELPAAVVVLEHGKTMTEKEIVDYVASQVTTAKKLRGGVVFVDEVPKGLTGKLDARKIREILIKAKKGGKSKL
# * marks the source's active call; other numbers are inactive results; . = not tested or not shown.
SMILES,HSP90 inh,SENP8 block-1,SENP6 block,SENP8 block-2,SENP7 block,SENP1 inh,HSP90 confirm,luciferase ctr
Cc1ccccc1NC1=C/C(=N\S(=O)(=O)c2ccc(C(=O)O)cc2)c2ccccc2C1=O,98*,88*,94*,95*,69*,2,96*,-11
CC(C)C[C@@H](CNCC(=O)[C@H](Cc1ccccc1)NC(=O)c1[nH]cnc1C(=O)N[C@H](CN)CC(C)C)NC(=O)c1nc[nH]c1C(=O)N[C@@H](CC(=O)O)C(=O)O,.,5,.,.,.,1,.,.
CCN1CCN(c2ccc(N3CCN(S(=O)(=O)c4cc([N+](=O)[O-])ccc4C)CC3)nn2)CC1,.,4,-14,-8,-7,0,.,.
CC(Oc1ccc2c(c1)oc(=O)c1ccccc12)C(=O)NC(Cc1c[nH]c2ccc(O)cc12)C(=O)O (stereo not given),47*,-143,4,-1,1,1,-2,-5
CCOC(=O)c1ccc(-c2ccc(C=O)o2)cc1,30*,-437,-6,-21,-5,-4,52*,-13
COCOc1ccc(-c2cc(=O)c3c(OCOC)cc(OCOC)cc3o2)cc1,.,-105,-6,-2,-9,-1,.,.
O=c1nc(N/N=C/c2c[nH]c3ccccc23)cn[nH]1,27*,31,39,6,28,-2,30*,14*
CCc1ccc(Nc2n[n+](-c3ccccc3)c(-c3ccc(N(CC)CC)cc3)s2)cc1,20*,-481,-16,-10,5,12,46*,-18
N/C(=N\OC(=O)c1cccc2ccccc12)c1cccnc1,2,-238,14,7,8,3,.,.
COC(=O)c1ccc(NC(=O)c2sc3nc(-c4ccccc4)cn3c2C)cc1,21*,-21,0,-2,-9,2,18*,-21
CCOC(=O)c1c2c3c(cccc3n(C)c1=O)C(=O)c1ccccc1-2,44*,17,25,10,-2,18,2,-4
Cc1nc(-c2noc(-c3cccc(Cl)c3)n2)c(C(F)(F)F)o1,21*,-55,-1,-2,6,2,1,-10
CCOC(=O)NC(=O)c1cn(CCN(C)C)c(=O)[nH]c1=O,9,9,-1,-2,-1,2,.,.
COc1ccc([C@H]2CC(=O)C=C(c3ccc(O)cc3)C2)cc1OC,.,16,7,-5,2,-18,.,.
CCOC(=O)c1c(Cc2ccccc2)c[nH]c1C,-2,16,-1,-4,-1,4,.,.
COc1cccc(NC(=O)COC(=O)COc2ccccc2[N+](=O)[O-])c1,2,10,-27,-9,-3,5,.,.
CCC(C)n1c(-c2cccc(S(=O)(=O)N3CCOCC3)c2)n[nH]c1=S (stereo not given),.,4,0,6,5,2,.,.
O=C(CCN1C(=O)/C(=C\C=C\c2ccccc2)SC1=S)Nc1ccccc1C(=O)O,0,-2,-1,9,3,-9,.,.
CN(C)c1ccc(C(O)Cc2nc3ccccc3n2C)cc1 (stereo not given),46*,4,5,0,6,-26,5,1
Cc1ccc(/C=N/NC(=O)c2ccco2)s1,-3,-7,-2,-21,-5,1,.,.
CCc1nnc(NC(=O)CSc2nc3c(cc2C#N)CCCC3)s1,25*,-390,-6,2,-2,-19,2,-4
Cc1c(C(=O)N/N=C/c2ccncc2)nnn1-c1nonc1N,.,0,-30,-15,7,2,.,.
CSCCC(NC(=O)c1ccccc1Br)C(=O)NCC(c1ccco1)N1CCCCC1 (stereo not given),.,3,-20,-14,7,-4,.,.
Cc1ccc(S(=O)(=O)N2CCN(C(=O)CN3C(=O)c4ccccc4C3=O)CC2)c(C)c1,.,9,1,-5,2,1,.,.
O=C(O)c1cc(N/N=C/c2cccnc2)ccc1Cl,30*,12,43,15,12,5,39*,-4
SMILES,HSP90 inh,SENP8 block-1,SENP6 block,SENP8 block-2,SENP7 block,SENP1 inh,HSP90 confirm,luciferase ctr
CC(C)(C)c1ccc(OCC(O)CN2CCN(c3ccccn3)CC2)cc1 (stereo not given),40*,7,8,2,8,3,2,-2
COc1ccc(-c2nc(-c3cccs3)no2)cc1,33*,27,99*,96*,99*,2,87*,81*
COc1ccc(N2CCN(C(=O)c3ccc4nc(N5CCCCC5)sc4c3)CC2)cc1,19*,-3,-5,7,5,-1,29*,-8
CC1(C)CC(NC(=O)COc2ccccc2Cl)CC(C)(C)N1,33*,17,8,0,-8,3,37*,45*
O=C(O)c1cc(N/N=C/c2c[nH]c3ccccc23)ccc1Cl,40*,-155,6,6,7,-35,38*,-10
COc1ccc(C(=O)O/N=C(\N)c2ccccn2)c(OC)c1,43*,3,22,8,32,0,11,3
CC(C)(C)C(=O)Nc1cc2nn(-c3ccccc3)nc2cc1Cl,80*,-353,.,.,.,1,85*,85*
O=C1C=C(NCc2ccccc2)c2ccccc2C1=O,12,-363,.,.,.,-66,.,.
O=C(CN1C(=O)CCC1=O)Nc1cccc2c1C(=O)NC2=O,21*,-250,3,-8,-9,-46,3,-3
COc1ccccc1CNC(=O)c1ccc(N2CCOCC2)c([N+](=O)[O-])c1,2,10,9,-2,-7,0,.,.
CC1(C)[C@H]2CC=C(CN3CCC(N4CCC(C(=O)N5CCCC5)CC4)CC3)[C@@H]1C2,2,4,-8,0,3,-1,.,.
CCOC(=O)c1n[nH]n(-c2cc(Cl)cc(Cl)c2)c1=O,0,6,-13,4,-8,0,.,.
CN1CCN(c2ccc(C(=O)c3ccc(Br)cc3)cc2[N+](=O)[O-])CC1,1,22,-21,-7,-5,1,.,.
COc1ccc(/C(N)=N/OC(=O)c2ccc(OC)c([N+](=O)[O-])c2)cc1OC,1,11,3,10,4,1,.,.
COc1ccc(N/C=C/C(=O)c2ccc(Cl)cc2)cc1,3,-12,-6,-13,43,-25,.,.
O=C1c2ccccc2C(=O)N1CCSc1nncs1,-3,7,-6,-2,-3,0,.,.
COc1ccccc1/C=N/Nc1cc(N(C)C)nc(N(C)C)n1,1,-74,38,22,49,-7,.,.
Cc1ccc2c(COC(=O)c3ccc(NC(=O)CC#N)cc3)cc(=O)oc2c1C,19*,2,0,-2,-8,-5,22*,-6
CCOC(=O)c1sc(NC(=O)c2ccc(S(=O)(=O)N(C)C)cc2)nc1C,-3,-41,-10,-25,23,-1,.,.
